Measured values taken from ChEMBL document CHEMBL4680229, “Design, synthesis and bioactivity study of N-salicyloyl tryptamine derivatives as multifunctional agents for the treatment of neuroinflammation” (Eur J Med Chem, 2020).
Active and inactive are the calls of the source. The rule behind the calls is not given here.

How the values were obtained:
BV-2 [1] = assay: Cytotoxicity against mouse BV-2 cells assessed as reduction in cell viability after 24 hrs by MTT assay; type: cell-based; settings: BV-2, 24 h
Method in brief: (§1)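 C6 or BV2 cells seeded at 1–5×10^5 per well; after 12 h exposed to 0, 6.25, 12.5, 25, 50 or 100 μM (final, DMSO <0.4%) for 24 h. MTT added for 4 h, dissolved in DMSO, read at 570 nm. IC50 as mean of three independent experiments run in triplicate.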

C6 [2] = assay: Cytotoxicity against rat C6 cells assessed as reduction in cell viability after 24 hrs by MTT assay; type: cell-based; settings: C6, 24 h; method in brief: as §1
[3] = target: Prostaglandin G/H synthase 2 (Homo sapiens) (UniProt P35354); assay: Inhibition of human COX2 assessed as reduction in PGF2alpha formation using arachidonic acid as substrate incubated for 10 mins by ELISA
Sequence of Prostaglandin G/H synthase 2 (Homo sapiens) (P35354 whole entry, looked up): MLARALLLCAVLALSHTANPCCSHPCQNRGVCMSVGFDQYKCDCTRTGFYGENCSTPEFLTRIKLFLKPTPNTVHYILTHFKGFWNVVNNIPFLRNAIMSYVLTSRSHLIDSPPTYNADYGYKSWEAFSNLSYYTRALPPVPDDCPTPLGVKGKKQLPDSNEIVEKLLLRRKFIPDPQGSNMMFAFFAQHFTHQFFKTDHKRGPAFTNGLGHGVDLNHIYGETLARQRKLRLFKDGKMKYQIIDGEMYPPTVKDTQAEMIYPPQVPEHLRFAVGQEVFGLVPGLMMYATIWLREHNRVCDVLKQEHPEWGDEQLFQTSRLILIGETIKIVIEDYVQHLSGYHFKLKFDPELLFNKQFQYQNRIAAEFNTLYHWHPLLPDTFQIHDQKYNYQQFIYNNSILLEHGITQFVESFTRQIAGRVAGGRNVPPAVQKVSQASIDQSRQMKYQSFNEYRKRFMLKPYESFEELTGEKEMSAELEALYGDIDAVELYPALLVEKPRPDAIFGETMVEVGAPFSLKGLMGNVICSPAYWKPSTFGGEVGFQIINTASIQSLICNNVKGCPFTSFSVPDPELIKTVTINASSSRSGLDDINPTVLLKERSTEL

[4] = target: Prostaglandin G/H synthase 1 (Homo sapiens) (UniProt P23219); assay: Inhibition of human COX1 assessed as reduction in PGF2alpha formation using arachidonic acid as substrate incubated for 10 mins by ELISA
Homo sapiens = organism: Homo sapiens; assay: Selectivity index, ratio of IC50 for inhibition of human COX1 to IC50 for inhibition of human COX2
C6 [5] = assay: Inhibition of LPS-induced NO production in rat C6 cells incubated for 24 hrs by Griess reagent based assay; type: functional, cell-based; settings: C6, 24 h
Method in brief: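 C6 cells at 5×10^5 cells/mL, LPS 10 μg/mL plus compound at 2.5–40 μM final for 24 h. Nitrite measured with Griess reagent at 540 nm against a NaNO2 standard; IC50 from three repeats.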

[6] = Inhibition of LPS-induced NO production in mouse BV-2 cells incubated for 24 hrs by Griess reagent based assay; type: functional, cell-based; settings: BV-2, 24 h
Method in brief: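 BV2 cells at 5×10^5 cells/mL, LPS 1 μg/mL plus compound at 2.5–40 μM final for 24 h. Supernatant nitrite measured with Griess reagent for 15 min at room temperature in the dark, 540 nm, against a NaNO2 standard curve; IC50 from three repeats.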

[7] = Antioxidant activity assessed as DPPH radical scavenging activity incubated for 30 mins; type: functional
Method in brief: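 Compound in ethanol at 2.5–40 μM final, mixed 1:1 with 700 μmol/L ethanolic DPPH; 30 min in the dark at room temperature, absorbance at 515 nm. Serotonin used as standard; EC50 from three independent experiments.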

BV-2 [8] = assay: Antiinflammatory activity against LPS-induced mouse BV-2 cells assessed as decrease in COX2 protein expression at 40 uM after 24 hrs by Western blot analysis; type: functional, cell-based
Method in brief: (§2)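 BV2 cells in DMEM with 10% FBS; LPS 1 μg/mL plus compound at 10, 20 or 40 μM final for 24 h. Lysates in RIPA with 1 mM PMSF; 30 μg protein on 8% SDS-PAGE and blotted for iNOS and COX-2, GAPDH as reference; ECL detection and densitometry; at least three independent experiments.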

C6 [9] = assay: Antiinflammatory activity against LPS-induced rat C6 cells assessed as decrease in GFAP protein expression at 20 uM after 24 hrs by DAPI staining based confocal laser microscopic method; type: functional, cell-based
Method in brief: (§3)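 Cells on glass slides with compound at 20 μM final for 24 h: C6 with LPS 10 μg/mL stained for GFAP, BV2 with LPS 1 μg/mL stained for Iba-1. Fixed in 4% paraformaldehyde, blocked in 1% BSA/0.3% Triton X-100, primary antibody 1:100 overnight at 4 °C, secondary 1:200, DAPI mount, confocal imaging. Intensity given as % of LPS group, n = 3.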

BV-2 [10] = assay: Antiinflammatory activity against LPS-induced mouse BV-2 cells assessed as decrease in INOS protein expression at 40 uM after 24 hrs by Western blot analysis relative to control; type: functional; set-up: scale not given: the % may be the effect or the level left; method in brief: as §2
C6 [11] = assay: Inhibition of LPS-induced TNFalpha production in rat C6 cells after 24 hrs by ELISA; type: functional, cell-based; settings: dose 10-40 µM
Method in brief: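 C6 cells at 5×10^5 cells/mL stimulated with LPS 10 μg/mL; compound at 10, 20 or 40 μM final for 24 h. Supernatant TNF-α measured by sandwich ELISA at 450 nm; at least three independent experiments.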

BV-2 [12] = assay: Antiinflammatory activity against LPS-induced mouse BV-2 cells assessed as decrease in iba-1 protein expression at 20 uM after 24 hrs by DAPI staining based confocal laser microscopic method; type: functional, cell-based; method in brief: as §3
BV-2 [13] = assay: Inhibition of LPS-induced TNFalpha production in mouse BV-2 cells after 24 hrs by ELISA; type: functional, cell-based; settings: dose 10-40 µM
Method in brief: (§4)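 BV2 cells at 5×10^5 cells/mL stimulated with LPS 1 μg/mL; compound at 10, 20 or 40 μM final for 24 h, DMSO in blanks. Supernatant TNF-α and IL-10 measured by sandwich ELISA and PGE2 by competitive ELISA, OD at 450 nm; at least three independent experiments.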

BV-2 [14] = assay: Antiinflammatory activity against LPS-induced mouse BV-2 cells assessed as increase in IL-10 production at 40 uM after 24 hrs by ELISA; type: functional, cell-based; method in brief: as §4
BV-2 [15] = assay: Antiinflammatory activity against LPS-induced mouse BV-2 cells assessed as decrease in ROS production at 10 to 40 uM after 6 hrs by DCFH-DA fluorescence probe based flow cytometric analysis; type: functional, cell-based; settings: dose 10-40 µM
Method in brief: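 BV2 cells with LPS 1 μg/mL and compound at 10, 20 or 40 μM for 6 h, then DCFH-DA 20 μM final for 30 min at 37 °C. Washed in cold PBS and read by flow cytometry, excitation 485 nm and emission 530 nm.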

[16] = Cmax in Sprague-Dawley rat at 50 mg/kg, ip up to 24 hrs by LC-MS analysis; type: ADME, organism-based; set-up: route intraperitoneal, dose 50 mg/kg, time <=24; settings: in vivo
Method in brief: (§5)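 Male Sprague-Dawley rats, six per group, single 50 mg/kg intraperitoneal dose; parameters derived by non-compartmental analysis using the linear trapezoidal method; mean ± SD, n = 6.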

[17] = Tmax in Sprague-Dawley rat at 50 mg/kg, ip up to 24 hrs by LC-MS analysis; type: ADME, organism-based; settings: in vivo; method in brief: as §5
[18] = Induction of apoptosis in LPS-induced hippocampal neuroinflammatory Kunming mouse model at 50 mg/kg, ip administered bid for 6 days by Nissl staining based microscopic method; type: organism-based; settings: in vivo, 144 h, time 6 day
Method in brief: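 Male Kunming mice (8 weeks, 20–25 g, n = 10/group) were anaesthetised with i.p. chloral hydrate, then given LPS (3 μL of 10 mg/mL) into the lateral ventricle at 0.5 μL/min; sham mice received 3 μL saline. Compound was then given i.p. at 50 mg/kg in saline with 1% methyl cellulose for six consecutive days. Behaviour and deaths were recorded, and hippocampal slices were Nissl-stained.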

[19] = Half life in Sprague-Dawley rat at 50 mg/kg, ip up to 24 hrs by LC-MS analysis; type: ADME, organism-based; settings: in vivo; method in brief: as §5
Mus musculus = assay: Antiinflammatory activity against LPS-induced hippocampal neuroinflammatory Kunming mouse model assessed as reduction in GFAP level in hippocampus at 50 mg/kg, ip administered bid for 6 days by DAPI staining based microscopic method; type: functional, organism-based; settings: time 6.0 day

Compound	IC50 (BV-2 [1]) [µM]	IC50 (C6 [2]) [µM]	IC50 [3] [µM]	IC50 [4] [µM]	IC50 (C6 [5]) [µM]	IC50 [6] [µM]	other results
Cc1cccc(Nc2ccccc2C(=O)NCCc2c[nH]c3ccc(O)cc23)c1C	56.4	80.5	1.4	–	–	–	–
Cc1ccc2[nH]cc(CCNC(=O)c3ccccc3Nc3ccccc3)c2c1	64.6	87.9	1.47	27	–	–	Ratio IC50 (Homo sapiens): 18.4
O=C(NCCc1c[nH]c2ccccc12)c1ccccc1O	> 100	> 100	> 40	–	> 40	26.4	–
O=C(NCCc1c[nH]c2ccccc12)c1ccccc1Nc1ccccc1	> 100	115	2.62	0.47	15.3	25.9	EC50 [7]: > 100 µM; Activity (BV-2 [8]): Active; Activity (C6 [9]): Active; Activity (BV-2 [10]): 66%; Ratio IC50 (Homo sapiens): 0.18; inhibition (C6 [11]): Dose-dependent effect; Activity (BV-2 [12]): Active; inhibition (BV-2 [13]): Dose-dependent effect; Activity (BV-2 [14]): inactive; Activity (BV-2 [15]): Active
NCCc1c[nH]c2ccc(O)cc12 [SEROTONIN]	–	–	–	–	–	–	EC50 [7]: 0.63 µM
O=C(NCCc1c[nH]c2ccc(O)cc12)c1ccccc1O	> 100	> 100	0.8	1.74	> 40	> 40	Ratio IC50 (Homo sapiens): 2.18
O=C(NCCc1c[nH]c2ccccc12)c1cc2ccccc2cc1O	> 100	> 100	2.18	39.2	13.2	59	Ratio IC50 (Homo sapiens): 18
Cc1ccc2[nH]cc(CCNC(=O)c3ccccc3Nc3cccc(Cl)c3C)c2c1	73.7	66.1	9.72	–	–	–	–
CN(C)c1ccccc1C(=O)NCCc1c[nH]c2ccc(O)cc12	> 100	> 100	0.57	–	> 40	> 40	–
COc1ccc2[nH]cc(CCNC(C)=O)c2c1 [MELATONIN]	–	–	–	–	–	–	EC50 [7]: > 40 µM; Cmax [16]: 1150 ng/mL; Tmax [17]: 11.4 min; Activity [18]: Toxic; half-life [19]: 32.4 min
O=C(NCCc1c[nH]c2ccccc12)c1ccc(F)cc1O	> 100	> 100	> 40	> 40	> 40	> 40	–
Cc1c(Cl)cccc1Nc1ccccc1C(=O)NCCc1c[nH]c2ccccc12	54.6	71.1	14.5	–	–	–	–
COc1ccc2[nH]cc(CCNC(=O)c3ccccc3Nc3ccccc3)c2c1	> 100	89.3	2.76	38.6	7.61	19.9	Ratio IC50 (Homo sapiens): 14
Cc1cccc(Nc2ccccc2C(=O)NCCc2c[nH]c3ccccc23)c1C	55.1	95.2	2.31	–	–	–	–
O=C(NCCc1c[nH]c2ccccc12)c1ccc(O)cc1O	> 100	> 100	25	> 40	> 40	> 40	–
O=C(NCCc1c[nH]c2ccc(Cl)cc12)c1ccccc1Nc1ccccc1	62.4	79.3	0.58	1.34	–	–	Ratio IC50 (Homo sapiens): 2.31
COc1ccc2[nH]cc(CCNC(=O)c3ccccc3Nc3cccc(Cl)c3C)c2c1	> 100	62.4	> 40	–	–	–	–
Cc1ccc2[nH]cc(CCNC(=O)c3ccccc3O)c2c1	> 100	> 100	> 40	> 40	> 40	> 40	–
Cc1ccc(O)c(C(=O)NCCc2c[nH]c3ccccc23)c1	> 100	> 100	> 40	> 40	> 40	> 40	–
CNc1ccccc1C(=O)NCCc1c[nH]c2ccccc12	> 100	> 100	> 40	> 40	> 40	> 40	–
O=C(NCCc1c[nH]c2ccccc12)c1cc(Cl)ccc1O	> 100	> 100	10.4	> 40	> 40	> 40	–
CN(C)c1ccccc1C(=O)NCCc1c[nH]c2ccccc12	> 100	> 100	> 40	–	> 40	22.9	–
CN(c1ccccc1)c1ccccc1C(=O)NCCc1c[nH]c2ccccc12	7.98	28.5	> 40	–	–	–	–
O=C(O)c1ccccc1O [SALICYLIC ACID]	–	–	> 40	> 40	–	–	Activity (Mus musculus): Active; Activity [18]: Toxic
